Test results as given in ChEMBL document CHEMBL4007508, “Discovery and Pre-Clinical Characterization of Third-Generation 4-H Heteroaryldihydropyrimidine (HAP) Analogues as Hepatitis B Virus (HBV) Capsid Inhibitors” (J Med Chem, 2017).
≈ marks a conversion by molar mass, not a printed value.

Columns and labels:
[1] = Cytotoxicity against HBV infected human HepDE19 cells assessed as decrease in cell viability after 5 days by CCK8 assay; format: cell-based
Procedure, shortened: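 Tetracycline-inducible HBV HepDE19 cells seeded 5 × 10^3/well and treated with compounds. After 5 days, viability read by CCK-8 (2 h, 37 °C; absorbance 450 and 630 nm).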

[2] = system: Hepatitis B virus; experiment: Antiviral activity against HBV infected in human HepG2(2.2.15) cells assessed as decrease in HBV genome replication after 5 days by qPCR method; format: functional, cell-based; settings: HepG2 2.2.15, 120 h
Procedure, shortened: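 HepG2.2.15 cells (stable HBV genome, Hep G2-derived; DMEM-F12, 10% FBS, penicillin/streptomycin, 0.5 mg/mL G418) seeded 3 × 10^4/well, incubated overnight at 37 °C. Compounds serially half-log diluted in DMSO, then in medium; final DMSO 0.5%. HBV DNA extracted and quantified by qPCR.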

[3] = Solubility of compound in phosphate buffer at pH 6.5 after one night incubation by HPLC-UV method; format: physicochemical
[4] = Selectivity index, ratio of CC50 for HBV infected human HepDE19 cells to EC50 for HBV infected in human HepG2(2.2.15) cells
Procedure, shortened: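 Selectivity index calculated as CC50 (HepDE19, CCK-8 viability after 5 days) divided by EC50 (HBV DNA reduction in HepG2.2.15 cells, qPCR).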

| SMILES | CC50 at 120 h [1] [nM] | EC50 [2] [nM] | solubility [3] [µg/mL] | Ratio CC50/EC50 [4] |
| --- | --- | --- | --- | --- |
| CCOC(=O)C1=C(CN2CCOC[C@H]2C(=O)O)NC(c2nccs2)=N[C@H]1c1cccc(F)c1Br | 95000 | 0.7 | – | – |
| COC(=O)C1=C(CN2CCOC[C@@]2(C)C(=O)O)NC(c2nccs2)=N[C@H]1c1ccc(F)cc1Cl | > 100000 | 20 | 600 (≈ 1180 µM) | – |
| COC(=O)C1=C(CN2CCOC[C@H]2C(=O)O)NC(c2nccs2)=N[C@H]1c1ccc(F)c(F)c1Cl | > 100000 | 1 | – | >100000 |
| COC(=O)C1=C(CN2CCOC[C@H]2C(=O)O)NC(c2ncco2)=N[C@H]1c1ccc(F)cc1Cl | > 100000 | > 1000 | – | – |
| CCOC(=O)C1=C(CN2CCOC[C@H]2C(=O)O)NC(c2nccs2)=N[C@H]1c1cccc(C#N)c1Cl | – | > 100 | – | – |
| CCOC(=O)C1=C(CN2CCOC[C@H]2C(=O)O)NC(c2nccs2)=N[C@H]1c1ccccc1Cl | > 100000 | 14 | – | >7143 |
| CCOC(=O)C1=C(CN2CCOC[C@H]2C(=O)O)NC(c2nccs2)=N[C@H]1c1ccc(F)cc1 | 62000 | 15 | – | 4133 |
| CCNC(=O)C1=C(CN2CCOC[C@H]2C(=O)O)NC(c2nccs2)=N[C@H]1c1ccc(F)cc1Cl | – | > 1000 | – | – |
| COC(=O)C1=C(CN2CCOC[C@H]2CCC(=O)O)NC(c2nccs2)=N[C@H]1c1ccc(F)cc1Cl | > 100000 | 150 | > 697 | >667 |
| COC(=O)C1=C(CN2CCOC(C(=O)O)C2)NC(c2nccs2)=N[C@H]1c1ccc(F)cc1Cl (some centres undefined) | > 100000 | 333 | > 592 | >300 |
| CCOC(=O)C1=C(CN2CCOC[C@H]2C(=O)O)NC(c2nccs2)=N[C@H]1c1ccc(F)cc1F | > 100000 | 14 | – | >7143 |
| CCOC(=O)C1=C(CN2CCOC[C@H]2C(=O)O)NC(c2nccs2)=N[C@H]1c1ccc(C)cc1Cl | > 100000 | 3 | – | >33333 |
| COCCOC(=O)C1=C(CN2CCOC[C@H]2C(=O)O)NC(c2nccs2)=N[C@H]1c1ccc(F)cc1Cl | > 100000 | 190 | – | >526 |
| COC(=O)C1=C(CN2CCOC[C@H]2CNS(C)(=O)=O)NC(c2nccs2)=N[C@H]1c1ccc(F)cc1Cl | 88000 | 4 | 48 (≈ 86 µM) | 22000 |
| O=C(OCC(F)(F)F)C1=C(CN2CCOC[C@H]2C(=O)O)NC(c2nccs2)=N[C@H]1c1ccc(F)cc1Cl | 27000 | 13 | – | 2077 |
| COC(=O)C1=C(CN2CCOC[C@H]2C(=O)O)NC(c2nccs2)=N[C@H]1c1ccc(C)cc1Cl | > 100000 | 11 | – | >9091 |
| COC(=O)C1=C(C)NC(c2nc(C(=O)O)cs2)=NC1c1ccc(F)cc1Cl (centres undefined) | – | > 1000 | – | – |
| COC(=O)C1=C(CN2CCOC[C@H]2C(=O)O)NC(c2ncccn2)=N[C@H]1c1ccc(F)cc1Cl | > 100000 | > 1000 | – | – |
| N#CC1=C(CN2CCOC[C@H]2C(=O)O)NC(c2nccs2)=N[C@H]1c1ccc(F)cc1Cl | – | > 1000 | – | – |

| SMILES | CC50 at 120 h [1] [nM] | EC50 [2] [nM] | solubility [3] [µg/mL] | Ratio CC50/EC50 [4] |
| --- | --- | --- | --- | --- |
| COC(=O)C1=C(C)NC(c2nccs2)=N[C@H]1c1ccc(F)cc1Cl | 83000 | 80 | 16 (≈ 43.7 µM) | 1038 |
| COC(=O)C1=C(CN2CCOC[C@H]2C(=O)O)NC(c2ncc(F)cc2F)=N[C@H]1c1ccc(F)cc1Cl | 23000 | 8 | – | 2875 |
| COC(=O)C1=C(CN2CCCC[C@H]2C(=O)O)NC(c2nccs2)=N[C@H]1c1ccc(F)cc1Cl | – | > 1000 | – | – |
| CCOC(=O)C1=C(CN2CCOC[C@H]2C(=O)O)NC(c2nccs2)=N[C@H]1c1ccc(F)cc1C | > 100000 | 3 | – | >33333 |
| COC(=O)C1=C(CN2CCOC[C@H]2C(=O)O)NC(c2nccs2)=N[C@H]1c1ccc(F)c(F)c1Br | 80000 | 1 | – | 80000 |
| COC(=O)C1=C(CN2CCOC[C@H]2C(=O)OC)NC(c2nccs2)=N[C@H]1c1ccc(F)cc1Cl | – | 4 | < 1 | – |
| COC(=O)C1=C(CN2CCOC[C@H]2C(=O)O)NC(c2nccs2)=N[C@H]1c1ccc(F)cc1C(F)(F)F | > 100000 | > 100 | – | – |
| CCOC(=O)C1=C(CN2CCOC[C@H]2C(=O)O)NC(c2nccs2)=N[C@H]1c1ccc(OC)cc1 | – | > 100 | – | – |
| CCOC(=O)C1=C(CN2CCOC[C@H]2C(=O)O)NC(c2nccs2)=N[C@H]1c1ccc(C#N)cc1 | – | > 100 | – | – |
| COC(=O)C1=C(CN2CCOC[C@H]2C(N)=O)NC(c2nccs2)=N[C@H]1c1ccc(F)cc1Cl | > 100000 | 3 | 205 (≈ 415 µM) | >33333 |
| COC(=O)C1=C(CN2CCOC[C@H]2C(=O)O)NC(c2ncoc2C)=N[C@H]1c1ccc(F)cc1Cl | > 100000 | 14 | – | >7143 |
| COC(=O)C1=C(CN2CCOC[C@H]2C(=O)O)NC(c2nccn2C)=N[C@H]1c1ccc(F)cc1Cl | 82000 | 42 | – | 1952 |
| COC(=O)C1=C(CN2CCN(C(C)=O)C[C@H]2C(=O)O)NC(c2nccs2)=N[C@H]1c1ccc(F)cc1Cl | – | > 1000 | – | – |
| COC(=O)C1=C(CN2CCOCC2CO)NC(c2nccs2)=N[C@H]1c1ccc(F)cc1Cl (some centres undefined) | 74000 | 5 | 475 (≈ 988 µM) | 14800 |
| CCOC(=O)C1=C(CN2CCOC[C@H]2C(=O)O)NC(c2nccs2)=N[C@H]1c1ccc(F)c(F)c1C | 97000 | 0.6 | – | – |
| COC(=O)C1=C(CN2CCOC[C@H]2C(=O)O)NC(c2nccs2)=N[C@H]1c1ccc(F)cc1C | > 100000 | 8 | – | 12500 |
| CC1=C(C(=O)O)C(c2ccc(F)cc2Cl)N=C(c2nccs2)N1 (centres undefined) | – | > 1000 | – | – |
| COC(=O)C1=C(CN2CCOC[C@H]2C(=O)O)NC(c2nccs2)=N[C@H]1c1ccc(F)cc1Br | > 100000 | 6 | – | – |
| COC(=O)C1=C(CN2CCOC[C@H]2C(=O)O)NC(c2nc(C3CC3)cs2)=N[C@H]1c1ccc(F)cc1Cl | – | 22 | – | – |

| SMILES | CC50 at 120 h [1] [nM] | EC50 [2] [nM] | solubility [3] [µg/mL] | Ratio CC50/EC50 [4] |
| --- | --- | --- | --- | --- |
| COC(=O)C1=C(CN2CCNC[C@H]2C(=O)O)NC(c2nccs2)=N[C@H]1c1ccc(F)cc1Cl | – | > 1000 | – | – |
| CCOC(=O)C1=C(CN2CCOC[C@H]2C(=O)O)NC(c2nccs2)=N[C@H]1c1cccc(Cl)c1Cl | – | > 100 | – | – |
| CCOC(=O)C1=C(CN2CCOC[C@H]2C(=O)O)NC(c2nccs2)=N[C@H]1c1ccc(F)c(F)c1Br | 51000 | 0.7 | – | 72857 |
| CC(C)(C)OC(=O)C1=C(CN2CCOC[C@H]2C(=O)O)NC(c2nccs2)=N[C@H]1c1ccc(F)cc1Cl | 41000 | > 100 | – | – |
| CCCOC(=O)C1=C(CN2CCOC[C@H]2C(=O)O)NC(c2nccs2)=N[C@H]1c1ccc(F)cc1Cl | > 100000 | 12 | – | >8333 |
| COC(=O)C1=C(CN2CCO[C@H](C(C)C)[C@H]2C(=O)O)NC(c2nccs2)=N[C@H]1c1ccc(F)cc1Cl | 81000 | 5 | – | 16200 |
| COC(=O)C1=C(CN2CCOC[C@H]2C(=O)O)NC(c2nccs2)=N[C@H]1c1cccc(F)c1Cl | > 100000 | 4 | – | >25000 |
| COC(=O)C1=C(CN2CCOC[C@H]2C(=O)O)NC(c2nccs2)=N[C@H]1c1ccc(F)cc1C1CC1 | > 100000 | > 100 | – | – |
| CCOC(=O)C1=C(CN2CCOC[C@H]2C(=O)O)NC(c2nccs2)=N[C@H]1c1ccc(Br)cc1Cl | 31000 | 3 | – | – |
| COC(=O)C1=C(CN2CCSCC2C(=O)O)NC(c2nccs2)=N[C@H]1c1ccc(F)cc1Cl (single isomer, unassigned) | 60000 | 38 | 584 (≈ 1140 µM) | 1579 |
| CCOC(=O)C1=C(CN2CCOC[C@H]2C(=O)O)NC(c2nccs2)=N[C@H]1c1ccc(F)cc1Br | 72000 | – | – | – |
| COC(=O)C1=C(C)NC(c2nccs2)=NC1c1cccc(C(=O)O)c1 (centres undefined) | – | > 1000 | – | – |
| COC(=O)C1=C(CN2CCOC[C@@H]2C(=O)O)NC(c2nccs2)=N[C@H]1c1ccc(F)cc1Cl | > 100000 | 79 | – | >1266 |
| COC(=O)C1=C(CN2CCOC[C@H]2C(=O)O)NC(c2nccs2)=N[C@H]1c1ccc(C(F)(F)F)cc1Cl | 50000 | > 100 | – | 431 |
| COC(=O)C1=C(CN2CCOC[C@H]2C(=O)O)NC(c2nc(C)cs2)=N[C@H]1c1ccc(F)cc1Cl | > 100000 | 7 | – | >14826 |
| CC(C)OC(=O)C1=C(CN2CCOC[C@H]2C(=O)O)NC(c2nccs2)=N[C@H]1c1ccc(F)cc1Cl | 72000 | 17 | – | 4235 |
| COC(=O)C1=C(CN2CCOC[C@H]2CC(=O)O)NC(c2nccs2)=N[C@H]1c1ccc(F)cc1Cl | > 100000 | 600 | > 638 | >167 |
| CCOC(=O)C1=C(CN2CCOC[C@H]2C(=O)O)NC(c2nccs2)=N[C@H]1c1ccc(F)c(F)c1Cl | 29000 | 0.6 | – | 48333 |
| COC(=O)C1=C(C)NC(c2ncc(F)cc2F)=N[C@H]1c1ccc(F)cc1Cl | – | 50 to 80 | – | – |
